Measured values reported in ChEMBL document CHEMBL4814039, “Identification of non-covalent SARS-CoV-2 main protease inhibitors by a virtual screen of commercially available drug-like compounds” (Bioorg Med Chem Lett, 2021).

biological target: Replicase polyprotein 1ab (Severe acute respiratory syndrome coronavirus 2) (UniProt P0DTD1); test: Inhibition of SARS-CoV-2 main protease at 50 uM using Dabcy1-KTSAVLQSGFRKM-E-Edans-NH2 as substrate incubated for 10 mins followed by substrate addition by FRET assay relative to control
Summary of the method: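 Mpro, 0.5 µM final, in pH 7.3 buffer (20 mM Tris-HCl, 100 mM NaCl, 1 mM EDTA, 1 mM DTT) preincubated with compound (50 µM final, from DMSO stock) at 37 °C for 10 min. Reaction started with FRET substrate solution at 20 µM. Read ex 360/em 460 nm. Inhibition is from the initial linear ΔRFU/s versus a DMSO-only control. Triplicate, mean ± SD.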

Going from O=C(NCc1ccc2c(c1)OCO2)c1ccc2nc3[nH]c4ccccc4c3nc2c1 to Fc1ccc([C@H]2Oc3ccccc3[C@H]3CC(c4ccc5c(c4)OCO5)=NN32)cc1, the inhibition falls from 35.6% to 6.87%.

Going from O=C(c1ccc2ccccc2n1)N1CCc2c(nc(-c3ccccc3)[nH]c2=O)C1 to Cc1cccc(Nc2nc(C(=O)N3CCc4ccccc43)nc3ccccc23)c1, the inhibition rises from 1.16% to 45.7%.

First: Cc1cccc2cc(-c3c4cn[nH]c4nc4c3oc3c(O)c(O)ccc34)c(=O)[nH]c12
Second: O=c1oc2ccccc2c(O)c1[C@H]1c2ncccc2-c2c1c(=O)oc1ccccc21
The inhibition of the first is higher: 76.6% for the first, 8.23% for the second.

Going from O=C(c1cc2nccc(-c3ccc4ccccc4c3)n2n1)N1CCN2CCC[C@H]2C1 to Cc1cccc2[nH]c([C@H]3CCCN(C(=O)c4nc5ccccn5c4F)C3)nc12, the inhibition rises from 9.38% to 11.1%.

Compared with O=C1C[C@H](c2ccc(Cl)cc2)N2N=C(N3C(=O)[C@H]4CCCC[C@H]4C3=O)NC2=N1, CC1=NN(c2ccc3ccccc3c2)C(=O)/C1=C1/C(=O)Nc2ccc(Cl)cc21 is higher in inhibition: 8.84% for the first, 16.6% for the second.

Going from CC(=O)N1N=C(c2cc(-c3ccccc3)nc3ccccc23)O[C@H]1c1ccccc1 to Cn1c2ccccc2c(=O)c2c1nc(Cc1ccccc1)n1c3ccccc3nc21, the inhibition falls from 14.3% to 7.42%.

Going from Cc1ccc(-n2nc(C)c3c(C)cc(OCc4ccc5nonc5c4)nc32)cc1 to Cc1cc(C)nc(-n2nc(C)c3c2NC(=O)C[C@@H]3c2ccc3ccccc3c2)n1, the inhibition rises from 5.26% to 7.54%.

First: Cn1c2ccccc2c2cc([C@@H]3N[C@H](C(=O)O)Cc4c3[nH]c3ccccc43)ccc21
Second: O=C(CN1C(=O)c2ccccc2N2C(=O)c3ccccc3[C@H]12)Nc1cccc(O)c1
The inhibition of the first is higher: 6.54% for the first, 5.21% for the second.

Cc1ccc2c(c1)NC1(CCN(C(=O)Cc3ccc(F)cc3)CC1)c1cccn1-2 gave an inhibition of 6.29%.
